# The list is not random: actives were taken first. Their share in the collection is about 2.3%.
# MPTP block = permeability transition pore inhibition; isolated mouse mitochondria, Ca2+ swelling absorbance, 30 min; inhibition, % at 10 µM; 1.4% of 360,000 active; AID 602449;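 active = inhibition of 50% or more, scaled per plate between neutral and stimulator controls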;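 also: 0% = DMSO wells given calcium and 100% = 1 mM EGTA wells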
# ATG4B inhibitor = ATG4B (human) cysteine protease inhibition | Q9Y4P1 | ATG4B cleavage of LC3-PLA2, NBD-HPC fluorescence, 1 h | inhibition, % at 8.33 µM | 0.51% of 340,000 active | AID 504462; in the data active = inhibition above about 40%
# Target sequence (Q9Y4P1 whole entry, looked up): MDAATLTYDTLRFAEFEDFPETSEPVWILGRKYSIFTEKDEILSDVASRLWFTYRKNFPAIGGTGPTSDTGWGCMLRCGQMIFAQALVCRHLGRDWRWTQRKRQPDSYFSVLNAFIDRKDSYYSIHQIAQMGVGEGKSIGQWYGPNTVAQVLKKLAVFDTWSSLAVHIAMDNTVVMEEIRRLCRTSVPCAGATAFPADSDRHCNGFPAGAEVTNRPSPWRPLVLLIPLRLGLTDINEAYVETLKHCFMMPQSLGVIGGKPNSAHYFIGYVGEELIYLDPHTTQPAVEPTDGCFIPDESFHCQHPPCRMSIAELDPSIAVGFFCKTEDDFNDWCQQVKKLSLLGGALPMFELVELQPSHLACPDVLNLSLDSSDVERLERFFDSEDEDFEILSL
# SKN-1 block = blocks SKN-1 activity in C. elegans; C. elegans VP596 Pgst-4::GFP/RFP ratio, acrylamide-induced, 24 h; inhibition, % at 21.8 µM; 0.49% of 360,000 active;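 active = interference check ratio from 0.5 to 1.5 plus GFP to RFP signal ratio inhibition reaching or exceeding a fixed threshold, cut at about 30% in these data, passing the limit was not always enough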
# MT1-MMP act inh = MT1-MMP (human) activation inhibition; HT1080 RFP-PRO-GFP cells, GFP/RFP ratio fluorescence, overnight; percent of plate control window, DMSO zero; 0.061% of 360,000 active; P50281; GFP/RFP ratio change, % at 20 µM; AID 651647;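 active = GFP/RFP ratio change of at least 30% with cell ATP level not reduced by more than half and red fluorescence within 50% of control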
#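 system = RFP-PRO-GFP reporter HT1080 cells | dosing = 20 µM single dose, 1% DMSO | timing = overnight cell settling, then overnight compound exposure, 37 °C, 5% CO2 | read-out basis = GFP/RFP fluorescence ratio | controls = DMSO and RFP-L50D-GFP cell wells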
# MPTP counter = membrane potential counter-screen of mitochondrial pore inhibitors. 78% of 5,000 active. isolated mitochondria, Rhodamine 123 fluorescence. inhibition, % at 10 µM. shares compounds with MPTP block. AID 624504; in the data active = inhibition above about 22%;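 also: 0% = DMSO vehicle and 100% = positive control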
# MPTP swell DR = dose response confirmation of mitochondrial permeability transition pore inhibitors; shares compounds with MPTP block; isolated mitochondria swelling, absorbance; IC50, µM; 58% of 780 active; AID 651561; in the data active = IC50 below about 20 µM
# MPTP counter DR = active in counter-screen for permeability transition pore inhibitors | shares compounds with MPTP block | isolated mitochondria counterscreen, fluorescence read-out | 49% of 780 active | IC50, µM; in the data active = IC50 below about 80 µM
# * = called active by the depositor; i = inactive; x = no result shown.
SMILES,MPTP block,ATG4B inhibitor,SKN-1 block,MT1-MMP act inh,MPTP counter,others
O=C1CSc2ccc(C(=O)Nc3cccc(S(=O)(=O)Nc4ccc(Br)cc4)c3)cc2N1,89*,-2,3,-3,71*,
CCCCCC(=O)Nc1cc(S(=O)(=O)N2CCOCC2)ccc1N1CCCCC1,-2,0,4,-4,x,
CC1(C)CC(=O)C=C(C#CC2(O)CCCCC2)C1,-1,x,11,1,x,
COn1c2c(c3c4no[n+]([O-])c4ccc31)CCCC2,1,3,5,-4,x,
Cc1sc2nc(C3CC3)nc(SCC(=O)N3CCc4ccccc4C3)c2c1C,5,37,7,-7,x,
O=C(Nc1ccc2c(c1)OCO2)Nc1ccc(Cl)cc1Cl,83*,-2,-12,-6,94*,
COc1ccccc1N1CCN(C(=O)c2ccc3c(c2)CCN3S(C)(=O)=O)CC1,0,2,-6,4,x,
FC(F)(F)C1=Nc2cccc3cccc(c23)N1,103*,12,19,6,71*,
COC(=O)c1ccccc1OCCCOc1ccc(C=O)cc1OC,58*,8,-4,1,-8,MPTP swell DR=11*;MPTP counter DR=>80
Cc1nnsc1C(=O)NC(=O)Nc1ccc(F)c(Cl)c1,59*,-5,-1,3,76*,
Cc1ccc2nc(C)c3c(c2c1)OC(C(C)(Cl)Br)C3 (stereo unspecified),3,-6,19,2,x,
N=C1S/C(=C\c2cccc3ccccc23)C(=O)N1c1ccc(F)cc1,94*,39,9,5,20*,
CC1CN(C(=S)SCCN2C(=O)CCC2=O)CC(C)O1 (stereo unspecified),-1,-5,10,-2,x,
C=CCNC(=S)Nc1ccc(C)c(S(=O)(=O)N2CCCCC2)c1,18,1,-2,5,x,
Cc1ccc(NC(=S)Nc2ccc(C(C)C)cc2)cc1S(=O)(=O)N1CCCCCC1,103*,3,19,-7,78*,
Cc1cc(OCC(=O)Nc2cccc(S(=O)(=O)NC3=NCCCCC3)c2)ccc1Cl,87*,11,-2,3,86*,
Cc1ccc(C23CC4CC(CC(CN)(C4)C2)C3)cc1,80*,7,-8,-19,-15,MPTP swell DR=5*;MPTP counter DR=75*
CN1CCC(CNC(=O)Nc2csc3ccccc23)CC1,1,4,-1,-4,x,
Cc1ccc(NC(=O)Nc2cnc3ccccc3c2)cc1,87*,-13,-10,3,71*,
S=C(NCCC1=CCCCC1)Nc1ccc(Cl)cc1,91*,-8,7,1,90*,
CSc1ccccc1-c1nnc(-c2ccc(Cl)cc2Cl)o1,3,0,1,-1,x,
C=CCNC(=S)Nc1ccc(OC(F)F)c(Cl)c1,2,-1,-2,5,x,
COc1ccccc1NS(=O)(=O)c1ccc(C)c(C(=O)NC2CCN(Cc3ccccc3)CC2)c1,2,-9,5,-8,x,
Cc1ccc(Nc2nc3nonc3[nH]c2=O)cc1Cl,92*,16,-2,-6,99*,
O=C(/C=C/c1ccccc1)Nc1cccc(S(=O)(=O)Nc2ccccc2F)c1,51*,-17,-8,4,56*,
SMILES,MPTP block,ATG4B inhibitor,SKN-1 block,MT1-MMP act inh,MPTP counter,others
COc1ccc(Cl)cc1C(=O)Nc1ccccc1N1CCN(C)CC1,4,-7,4,-11,x,
CCN(CC)c1ccc(/C=C/c2ccc3ccc(OC)cc3[n+]2CC)cc1,64*,14,86,29,63*,
CCOC(=O)C1=CC[C@@H](c2ccccc2)N(S(=O)(=O)c2ccc(C)cc2)[C@@H]1C#N,1,x,6,8,x,
C=CCN(CC=C)C(=O)c1ccc2nc(Cc3ccc(OC)c(OC)c3)oc2c1,50*,-7,14,1,11,MPTP swell DR=i;MPTP counter DR=43*
CCn1c(=O)c2ccccc2n2c(SCC(=O)N3CCCc4ccccc43)nnc12,54*,-5,-2,-4,3,MPTP swell DR=>100;MPTP counter DR=>80
Cc1nc(C(F)(F)F)ccc1C(=O)N1CCCCC1,0,-3,-14,-5,x,
O=C(CCCOc1ccc(Br)cc1)NCCc1ccc(OC(F)F)cc1,-1,1,-1,2,x,
CCCCNc1c(-c2cccc(-c3ccc(OC)cc3)c2)nc2cc(C)ccn12,63*,23,28,16,102*,
COc1cccc2c(=O)cc(C)n(CC(=O)Nc3ccc(Br)cc3)c12,70*,-9,-3,2,33*,
COc1ccc(F)cc1-c1cc(NC(C)=O)c2ncc(-c3cccc(C(F)(F)F)c3)n2c1,0,x,5,-8,x,
O=C(O)c1ccccc1-c1c2cc(I)c(=O)c(I)c-2oc2c(I)c(O)c(I)cc12,79*,-6,47,19,-17,
COc1ccc(C(O)(CCc2ccccc2)CCN2CCCCC2)cc1 (stereo unspecified),-1,4,-10,0,x,
CCOc1ccc(N2CC(NC(=O)c3ccc4ccccc4c3)CC2=O)cc1 (stereo unspecified),-1,-13,-36,0,x,
Cc1ccc(C)c(N(CC(=O)NCc2ccco2)C(=O)CNS(=O)(=O)c2ccccc2)c1,-1,-5,6,-1,x,
Cc1nc(-c2ccccc2)sc1C1(C)CC(c2cccc([N+](=O)[O-])c2)=NO1 (stereo unspecified),1,-17,26,3,x,
COc1ccc(C(CNC(=O)c2ccc(NS(=O)(=O)c3cccc([N+](=O)[O-])c3)cc2)N2CCOCC2)cc1 (stereo unspecified),0,-4,6,0,x,
C/C(=C/C(=O)Nc1cccc(F)c1)N1CCCC1,0,3,11,0,x,
CCN(C(=O)CN1C(=O)S/C(=C\c2ccc(Cl)cc2)C1=O)C1CCS(=O)(=O)C1 (stereo unspecified),-2,7,-3,-3,x,
O=C(Nc1cc(S(=O)(=O)N2CCCCC2)ccc1O)c1ccccc1NS(=O)(=O)c1ccc(F)cc1,97*,-3,-1,23,71*,
CCCCc1c(C(=O)O)cc(OC)cc1C(=O)O,-1,-4,-11,3,x,
O=C(Nc1ccc(Cl)cc1)Nc1nnc(CSCc2ccc(Cl)cc2)s1,84*,-3,-4,-15,50*,
NN/C(=C\[N+](=O)[O-])Nc1ccc(Cl)cc1,55*,2,3,-1,87*,
O=C(NC(c1ccc(Cl)cc1)c1c(O)ccc2ccccc12)c1ccccc1 (stereo unspecified),80*,1,8,-9,59*,
CC(=O)Nc1ccc(S(=O)(=O)Nc2ccc3c(c2)OCCO3)cc1Cl,79*,2,6,2,58*,
